What all share (type): functional, cell-based
The subject of assay [1] is RBL-2H3. Nature of the assay: Antiallergic activity against antigen-IgE-mediated degranulation in rat RBL2H3 cells assessed as inhibition of DNP-BSA-induced beta-hexosaminidase release preincubated for 10 mins before DNP-BSA challenge measured after 10 mins. A digest of the protocol: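 Test sample was added to each RBL-2H3 well 10 min before DNP-BSA challenge. β-Hexosaminidase released into the medium was determined 10 min after challenge.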

Assay [2] concerns RBL-2H3. In words: Antiallergic activity against antigen-IgE-mediated degranulation in rat RBL2H3 cells assessed as inhibition of DNP-BSA-induced TNFalpha release preincubated for 10 mins before DNP-BSA challenge measured after 4 hrs. A digest of the protocol:
(§1)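 Test sample was added to each RBL-2H3 well 10 min before DNP-BSA challenge. TNF-α and IL-4 released into the medium were measured 4 h after challenge.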

Assay [3] deals with RBL-2H3. In words: Antiallergic activity against antigen-IgE-mediated degranulation in rat RBL2H3 cells assessed as inhibition of DNP-BSA-induced IL4 release preincubated for 10 mins before DNP-BSA challenge measured after 4 hrs. In short, it runs like this:
as §1

A word on the IC50: it is the concentration at which inhibition is half-maximal.

Where a name gives a salt, the structure may show the parent alone.

For the compound `CC(=O)Oc1ccc(C(O)c2ccccc2)cc1` (stereo unspecified), in assay [1], the IC50 was greater than 100 µM. In the case of `CC(C)C(=O)Oc1ccc(C(OC(=O)C(C)C)c2ccccc2)cc1` (stereo unspecified), in assay [1], the IC50 is greater than 100 µM. The same measure, in the same setting: the result for `COC(=O)Oc1ccc(C(OC(=O)OC)c2ccccc2)cc1` (stereo unspecified) reads 18 µM; that for `CC(=O)Oc1ccc(C(OC(=O)C(C)(C)C)c2ccccc2)cc1` (stereo unspecified), 36 µM. With `C=CC(=O)Oc1ccc(C(OC(=O)C=C)c2ccccc2)cc1` (stereo unspecified), in assay [1], the half-inhibitory concentration (IC50) worked out at 28 µM. As for `COC(=O)OC(c1ccccc1)c1ccc(OC(C)=O)cc1` (stereo unspecified), the figures for the IC50 in assay [1], in assay [2] and in assay [3] were 6.5 µM, 11 µM and 12 µM, respectively. Consider `O=COc1ccc(C(OC=O)c2ccccc2)cc1` (stereo unspecified), for which, in assay [1], the IC50 was greater than 100 µM. Same read-out and setting: as for `CC(=O)Oc1ccc(C(OC(C)=O)c2ccccc2)cc1` (stereo unspecified), the figure is 14 µM.

Consider `CC(=O)Oc1ccc(C(OC(=O)c2ccccc2)c2ccccc2)cc1` (stereo unspecified), for which the IC50 in assay [1] was 17 µM; in assay [2], 28 µM; in assay [3], 23 µM. On to `CN1CCC(=C2c3ccccc3CC(=O)c3sccc32)CC1` [KETOTIFEN FUMARATE], for which the IC50 in assay [1] was 158 µM. The same measure, in the same setting: as for `CC(=O)Oc1ccc(C(OC(=O)C(C)C)c2ccccc2)cc1` (stereo unspecified), the figure is 27 µM; as for `CCC(=O)Oc1ccc(C(OC(=O)CC)c2ccccc2)cc1` (stereo unspecified), 38 µM.

Source of the values: ChEMBL document CHEMBL1136910, “Acetoxybenzhydrols as highly active and stable analogues of 1'S-1'-acetoxychavicol, a potent antiallergic principal from Alpinia galanga” (Bioorg Med Chem Lett, 2009).
